PolyA inh: inhibitors of polyadenylation in S. cerevisiae; AID 1875; S. cerevisiae SKY197-pL101 polyadenylation reporter, beta-gal luminescence; efflux-impaired pdr1/pdr3 knockout yeast; score 100 = 6 SD above DMSO; activity score, % at 12 µM; hit rate 0.02% among 300,000;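 active = lowest replicate activity score at least 50, where 100 means six control SD above control mean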;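 also: yeast exposed to compound for 9 h at 30 °C; higher score means more reporter readthrough which indicates perturbed polyadenylation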
NALP3 yeast inh: inhibitors of NALP3 inflammasome in yeast; Yeast reconstituted NLRP3/ASC/caspase-1, beta-gal luminescence, 24 h; inhibition, % at 10 µM; hit rate 0.39% among 330,000; AID 2825;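 active = inhibition of 50% or more; inactive = inhibition below 50%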
Pemphigus Ab inh: human desmoglein-3 autoantibody binding inhibition; P32926; DSG3-coupled beads, scFv-anti-DSG3-GFP binding, flow cytometry; stronger effect = lower value; hit rate 0.48% among 310,000; binding (percent of control), % at 10 µM;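 active = binding more than 3 SD below its plate's average and above zero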;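 also: hits lower antibody fragment binding to DSG3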
NALP1 inh: NALP1 inhibition. AID 2071. inhibition, % at 10 µM. hit rate 0.61% among 280,000. S. cerevisiae NALP1/ASC/caspase-1 growth, X-gal OD620, 72 h; in the data active = inhibition mostly above about 24%, no sharp cut-off; inactive = mostly below about 32%
ALR H2O2 inh: blocks human ALR sulfhydryl oxidase activity. P55789. purified ALR, DTT oxidation, H2O2 HRP-luminol luminescence. inhibition, % (test concentration not listed). hit rate 3.8% among 290,000. AID 485317;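 active = mean replicate inhibition above about 79%, with every replicate also reaching it, limit read from the data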
Arrestin-AP2 inh: blocks beta-arrestin peptide binding to AP2 adaptin. hit rate 0.31% among 340,000. FITC-arrestin peptide / GST-AP2 beads, flow cytometry; AP2 beta2 appendage carries R879A mutation. inhibition, % at 10 µM;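 active = inhibition above a set limit, near 3 SD of compounds lacking own fluorescence, cut at about 54% in these data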
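Material – AP2 appendage R879A on GSH beads · Buffer or medium – PBS with 0.05% Tween 20 and 0.1% BSA · Probe or stimulus – fluorescein-tagged arrestin peptide at 50 nM final · Incubation – compound with beads 12 min RT, then probe 1 h RT · Detection – high-throughput flow cytometry of beads, ex 488, em 535 nm · Evaluation – percent response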
Hits are given with their value. A selection: hits, their analogues and other compounds. The true share with any hit is near 4.6%.

O=C(CN(C(=O)CCC(=O)Nc1ccccn1)c1ccc(F)cc1)NCCc1ccccc1 was read as PolyA inh inactive, NALP3 yeast inh inactive, Pemphigus Ab inh inactive, NALP1 inh inactive and Arrestin-AP2 inh inactive.
`CC(C)(C)N1CC(C(=O)Nc2ccc(C(N)=O)cc2)CC1=O` (configuration not stated) gave Pemphigus Ab inh inactive.
Screening Cc1cc(C)n(-c2ccc(C(=O)Nc3nc4ccccc4s3)cc2)n1 returned PolyA inh inactive, NALP3 yeast inh inactive, Pemphigus Ab inh inactive, NALP1 inh inactive, ALR H2O2 inh inactive and Arrestin-AP2 inh inactive.
For C=CCSc1nnc2c(n1)OC(c1ccco1)Nc1ccccc1-2 (configuration not stated) the results were PolyA inh inactive, NALP3 yeast inh inactive, Pemphigus Ab inh inactive, NALP1 inh inactive, ALR H2O2 inh 98 and Arrestin-AP2 inh inactive.
For C[C@H](CO)N1C[C@H](C)[C@@H](CN(C)C(=O)Nc2cccc(F)c2)Oc2ncc(Br)cc2C1=O the results were Pemphigus Ab inh inactive.
`CCN(CC(=O)Nc1cccc(OC)c1)c1ncnc2sc(C)c(C)c12` gave PolyA inh inactive, NALP3 yeast inh inactive, Pemphigus Ab inh inactive, ALR H2O2 inh 87 and Arrestin-AP2 inh inactive.
Screening CC(=O)CSc1nnc(-c2ccc3c(c2)OCO3)o1 returned PolyA inh inactive, NALP3 yeast inh inactive, NALP1 inh inactive, ALR H2O2 inh inactive and Arrestin-AP2 inh inactive.
Screening CCc1ccc([C@@H]2C[C@H]3[C@@H](CN2S(=O)(=O)c2ccc(C)cc2)C(=O)C[C@@H](c2cccc(Cl)c2)N3S(=O)(=O)c2ccc(C)cc2)cc1 returned Pemphigus Ab inh inactive.
For O=C1CCCc2oc3c(c21)CCCC3 the results were PolyA inh inactive, NALP3 yeast inh inactive, Pemphigus Ab inh inactive, NALP1 inh inactive, ALR H2O2 inh inactive and Arrestin-AP2 inh inactive.
Screening O=C1C=C(c2ccccc2)C(c2ccccc2)C1 (configuration not stated) returned Pemphigus Ab inh inactive and Arrestin-AP2 inh inactive.
Cc1ccc(NC(=O)c2ccc(NS(=O)(=O)c3ccc4[nH]c(=O)[nH]c4c3)cc2)nc1 was read as PolyA inh inactive, NALP3 yeast inh inactive, Pemphigus Ab inh inactive, ALR H2O2 inh inactive and Arrestin-AP2 inh inactive.
Screening Cc1ccc(S(=O)(=O)NC(Cc2ccccc2)C(=O)NN)cc1 (configuration not stated) returned PolyA inh inactive, NALP3 yeast inh inactive, Pemphigus Ab inh inactive, NALP1 inh inactive, ALR H2O2 inh inactive and Arrestin-AP2 inh inactive.
For Cc1ccsc1/C=N/Nc1nc2ccccc2[nH]1 the results were PolyA inh inactive, Pemphigus Ab inh inactive, NALP1 inh inactive and Arrestin-AP2 inh inactive.
COc1ccc2nc(SCC(=O)Nc3ccc4c(c3)CCC4)[nH]c2c1 was read as PolyA inh inactive, NALP3 yeast inh inactive, Pemphigus Ab inh inactive, NALP1 inh inactive, ALR H2O2 inh inactive and Arrestin-AP2 inh inactive.
`COc1ccc(-c2ccc(SCC(=O)Nc3cccc(C(C)=O)c3)nn2)cc1OC` gave PolyA inh inactive, NALP3 yeast inh inactive, NALP1 inh inactive, ALR H2O2 inh 85 and Arrestin-AP2 inh inactive.
Screening COc1cccc(N2CCN(Cc3ccsc3)CC2)c1 returned PolyA inh inactive, NALP3 yeast inh inactive, Pemphigus Ab inh inactive, NALP1 inh inactive, ALR H2O2 inh 89 and Arrestin-AP2 inh inactive.
Screening Cc1cccc(NC(=O)CSCC(=O)N(C)Cc2c(F)cccc2Cl)c1 returned PolyA inh inactive, NALP3 yeast inh inactive, Pemphigus Ab inh inactive, ALR H2O2 inh inactive and Arrestin-AP2 inh inactive.
`CCc1cccc(C)c1NC(=O)CSc1nc(C)c(C)o1` gave PolyA inh inactive, NALP3 yeast inh inactive, Pemphigus Ab inh inactive, NALP1 inh inactive, ALR H2O2 inh inactive and Arrestin-AP2 inh inactive.
Screening CC1CCc2c(sc(NC(=O)c3ccccc3C(=O)O)c2C#N)C1 (configuration not stated) returned PolyA inh inactive, NALP3 yeast inh inactive, Pemphigus Ab inh inactive, NALP1 inh inactive, ALR H2O2 inh 97 and Arrestin-AP2 inh inactive.
CCN(CC)c1ccc(/C=N/NC(=S)NCc2ccco2)cc1 was read as PolyA inh inactive, NALP3 yeast inh inactive, Pemphigus Ab inh inactive, NALP1 inh inactive, ALR H2O2 inh 99 and Arrestin-AP2 inh inactive.
For CCOC(=O)c1sc(N)c(C#N)c1CSc1nc2ccc(C)cc2[nH]1 the results were PolyA inh inactive, NALP3 yeast inh inactive, Pemphigus Ab inh inactive, NALP1 inh inactive, ALR H2O2 inh 91.2 and Arrestin-AP2 inh inactive.
For Oc1ccc(-c2cn3c(n2)SCC3)cc1O the results were PolyA inh inactive, NALP3 yeast inh inactive, NALP1 inh inactive, ALR H2O2 inh 99 and Arrestin-AP2 inh inactive.
For CC(C)(C)NCC(=O)c1c[nH]c2ccccc12 the results were PolyA inh inactive, NALP3 yeast inh inactive, Pemphigus Ab inh inactive, NALP1 inh 30, ALR H2O2 inh inactive and Arrestin-AP2 inh inactive.
Screening O=C(O)/C=C\C(=O)Nc1ccc(N2CCN(c3cccc(Cl)c3)CC2)cc1 returned PolyA inh inactive, NALP3 yeast inh inactive, Pemphigus Ab inh inactive, NALP1 inh inactive, ALR H2O2 inh 99 and Arrestin-AP2 inh inactive.
`O=S(=O)(NC1CCCCC1Nc1ccccc1)c1ccccc1` (configuration not stated) gave PolyA inh inactive, NALP3 yeast inh inactive, Pemphigus Ab inh inactive, NALP1 inh inactive, ALR H2O2 inh 99 and Arrestin-AP2 inh inactive.
Screening CC1CN(C(=O)N2c3ccccc3Sc3ccccc32)CC(C)O1 (configuration not stated) returned PolyA inh inactive, NALP3 yeast inh inactive, Pemphigus Ab inh inactive, NALP1 inh inactive, ALR H2O2 inh 99 and Arrestin-AP2 inh inactive.
Screening Cc1ccc(S(=O)(=O)NCC2CCC(C(=O)NCc3ccc4c(c3)OCO4)CC2)cc1 (configuration not stated) returned PolyA inh inactive, NALP3 yeast inh inactive, Pemphigus Ab inh inactive, NALP1 inh 41, ALR H2O2 inh inactive and Arrestin-AP2 inh inactive.
O=C(Nc1ccc2snnc2c1)N1CCSCC1 was read as PolyA inh inactive, NALP3 yeast inh inactive, Pemphigus Ab inh inactive, NALP1 inh inactive, ALR H2O2 inh 93 and Arrestin-AP2 inh inactive.
Screening CCN(CC)CCn1c(=S)[nH]c2ccccc2c1=O returned PolyA inh inactive, NALP3 yeast inh inactive, Pemphigus Ab inh inactive, NALP1 inh inactive, ALR H2O2 inh inactive and Arrestin-AP2 inh inactive.
Screening C[C@H](CO)N1C[C@H](C)[C@@H](CN(C)C(=O)C2CCCCC2)OCc2cn(nn2)CCCC1=O returned Pemphigus Ab inh inactive.

Screening results deposited in PubChem by several laboratories.
